Series [1] in a line: Solubility in oral dosing vehicles. The format is physicochemical. As to conditions: oral dosing vehicle.
The next series deals with human 3A4. As to conditions: cited from earlier work.
The conditions of series [2]: cited from earlier work.
Another series is described as follows: Single dose PK. The series is classed as in vivo. Particulars: female, Swiss Webster, mouse, plasma, po, 50 mg/kg. The essentials: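 Eight-week-old female Swiss Webster mice were given one oral gavage dose of 50 mg/kg, formulated at 10 mg/mL in 20% solutol/80% water. Nine mice were dosed, with n = 3 plasma samples at about 0.25, 0.5, 1, 2, 4, 6, 8, 12 and 24 h. Plasma protein was precipitated with 5 volumes of acetonitrile and filtered through 0.2 μm, then quantified by LC-MS/MS.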

Another series concerns the target CYP2D6 (Homo sapiens, UniProt P10635). Put plainly: CYP inhibition in human liver microsomes, 2D6. The series is classed as in vitro ADME. (Microsomes from liver hold many membrane-bound enzymes, among them those of drug oxidation.)
A further series concerns the target T1, CYP1A2 (Homo sapiens, UniProt P05177).
T1 sequence (P05177 1-516): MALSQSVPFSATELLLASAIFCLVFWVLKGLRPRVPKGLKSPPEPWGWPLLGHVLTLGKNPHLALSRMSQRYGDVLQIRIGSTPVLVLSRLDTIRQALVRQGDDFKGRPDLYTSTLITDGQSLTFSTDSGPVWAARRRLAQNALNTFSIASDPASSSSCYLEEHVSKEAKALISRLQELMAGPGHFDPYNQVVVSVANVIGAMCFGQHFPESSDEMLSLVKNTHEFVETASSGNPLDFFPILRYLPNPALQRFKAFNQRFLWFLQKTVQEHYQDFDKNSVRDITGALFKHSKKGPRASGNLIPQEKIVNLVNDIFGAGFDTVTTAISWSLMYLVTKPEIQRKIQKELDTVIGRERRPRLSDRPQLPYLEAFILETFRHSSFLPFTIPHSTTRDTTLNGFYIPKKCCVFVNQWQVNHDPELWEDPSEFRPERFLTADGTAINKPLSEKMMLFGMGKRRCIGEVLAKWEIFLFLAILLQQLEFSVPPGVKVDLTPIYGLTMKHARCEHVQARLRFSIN
Put plainly: CYP inhibition in human liver microsomes, 1A2. The format is in vitro ADME.

Another series has as its target CYP3A4 (Homo sapiens, UniProt P08684). As to the kind of experiment: CYP inhibition in human liver microsomes, 3A4. The series is classed as in vitro ADME.
The next series concerns the target CYP2C9 (Homo sapiens, UniProt P11712). As to the kind of experiment: CYP inhibition in human liver microsomes, 2C9. The series is classed as in vitro ADME.
Another series concerns T. cruzi Y luc strain. The series is classed as in vivo, Trypanosoma cruzi. Particulars: posaconazole 20 mg/kg, ip, bid, 4 days; two independent experiments (A, B).
Another series relates to 2C9. Particulars: read-out: IC50 toward 2C9; cited from earlier work.
[3] abbreviates: read-out: IC50 against human 3A4, ref 35.
Where [4] appears, read: read-out: IC50 against human 3A4, ref 67.

Counter-ions that a name gives are not always drawn. Like-named read-outs stand apart in the source and are kept apart here.

CYP3A4, sequence (P08684 whole entry): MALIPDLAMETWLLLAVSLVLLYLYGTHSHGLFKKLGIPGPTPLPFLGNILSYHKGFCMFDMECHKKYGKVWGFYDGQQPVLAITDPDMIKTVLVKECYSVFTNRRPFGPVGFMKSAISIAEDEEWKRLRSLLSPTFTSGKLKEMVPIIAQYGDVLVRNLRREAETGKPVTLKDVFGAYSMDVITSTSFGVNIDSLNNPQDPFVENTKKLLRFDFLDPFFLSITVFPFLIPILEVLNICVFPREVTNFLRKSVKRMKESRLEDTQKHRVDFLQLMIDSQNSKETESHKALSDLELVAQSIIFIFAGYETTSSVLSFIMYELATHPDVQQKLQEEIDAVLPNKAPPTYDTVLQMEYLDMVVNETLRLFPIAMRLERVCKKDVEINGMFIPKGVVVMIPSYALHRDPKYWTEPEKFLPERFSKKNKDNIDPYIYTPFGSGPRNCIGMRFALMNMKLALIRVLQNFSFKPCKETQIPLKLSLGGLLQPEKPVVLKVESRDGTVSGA
CYP2C9, sequence (P11712 whole entry): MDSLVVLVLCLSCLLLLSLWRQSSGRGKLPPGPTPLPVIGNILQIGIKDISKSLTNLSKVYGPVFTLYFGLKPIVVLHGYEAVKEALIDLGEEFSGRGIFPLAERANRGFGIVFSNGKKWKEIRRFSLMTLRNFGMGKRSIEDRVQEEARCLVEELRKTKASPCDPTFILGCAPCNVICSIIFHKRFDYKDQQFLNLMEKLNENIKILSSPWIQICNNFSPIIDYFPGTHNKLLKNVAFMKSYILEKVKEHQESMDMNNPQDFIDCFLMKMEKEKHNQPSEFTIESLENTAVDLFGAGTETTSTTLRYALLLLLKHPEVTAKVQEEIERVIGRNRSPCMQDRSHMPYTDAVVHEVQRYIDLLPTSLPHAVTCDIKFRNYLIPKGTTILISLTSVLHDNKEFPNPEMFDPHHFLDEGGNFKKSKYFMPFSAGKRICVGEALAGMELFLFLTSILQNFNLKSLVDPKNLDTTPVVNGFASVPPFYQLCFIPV
CYP2D6, sequence (P10635 whole entry): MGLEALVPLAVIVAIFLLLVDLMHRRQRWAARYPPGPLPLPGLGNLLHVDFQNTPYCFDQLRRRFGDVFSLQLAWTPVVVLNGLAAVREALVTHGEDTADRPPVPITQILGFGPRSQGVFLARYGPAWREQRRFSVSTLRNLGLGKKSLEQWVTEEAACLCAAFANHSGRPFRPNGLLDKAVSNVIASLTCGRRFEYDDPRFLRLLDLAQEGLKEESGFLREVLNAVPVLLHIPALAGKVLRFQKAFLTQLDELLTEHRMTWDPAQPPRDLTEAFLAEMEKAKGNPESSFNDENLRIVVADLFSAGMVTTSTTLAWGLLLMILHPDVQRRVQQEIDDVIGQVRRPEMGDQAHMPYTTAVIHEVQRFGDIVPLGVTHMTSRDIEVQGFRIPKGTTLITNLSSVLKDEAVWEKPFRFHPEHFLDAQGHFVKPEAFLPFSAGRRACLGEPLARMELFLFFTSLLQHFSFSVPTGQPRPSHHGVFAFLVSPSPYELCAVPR

`O=C(N[C@H](Cc1c[nH]c2ccccc12)C(=O)Nc1ccncc1)c1ccc(-c2ccc(F)c(Cl)c2)cc1F` [compound 7, (R)-N-(3-(1H-Indol-3-yl)-1-oxo-1-(pyridin-4-ylamino)propan-2-yl)-3′-chloro-3,4′-difluoro-[1,1′-biphenyl]-4-carboxamide hydrochloride]: the “solubility in 20% HPβCD” value in series [1] is given as “fully soluble”.

In general, IC50 refers to the midpoint of a concentration-inhibition curve. Regarding `CC(=O)N1CCN(c2ccc(OCC3COC(Cn4ccnc4)(c4ccc(Cl)cc4Cl)O3)cc2)CC1` (stereo not shown) [ketoconazole], the results for the IC50 with human 3A4 (setting [3]) and with human 3A4 (setting [4]) were 40 nM and 8 nM, respectively.

For the compound `CCO.C[C@@H](c1nc(-c2ccc(C#N)cc2)cs1)[C@@](Cn1cncn1)(OCOP(=O)(O)O)c1ccc(F)cc1F.NCCCC[C@H](N)C(=O)O` [E1224], the half-life in humans result in [2] is “measured in days”.

What is called half-life is how long it takes for the measured level to halve. High values mean slow decline, low ones rapid decline. `O=C(N[C@H](Cc1c[nH]c2ccccc12)C(=O)Nc1ccncc1)c1ccc(-c2ccc(F)c(C(F)(F)F)c2)cc1F` [compound 6, (R)-N-(3-(1H-Indol-3-yl)-1-oxo-1-(pyridin-4-ylamino)propan-2-yl)-3,4′-difluoro-3′-(trifluoromethyl)-[1,1′-biphenyl]-4-carboxamide] yielded a half-life in the series “Single dose PK” of less than 3.3 h.

For `O=C(N[C@H](Cc1c[nH]c2ccccc12)C(=O)Nc1ccncc1)c1ccc(-c2ccc(F)c(F)c2)cc1F` [compound 2, (R)-N-(3-(1H-Indol-3-yl)-1-oxo-1-(pyridin-4-ylamino)propan-2-yl)-3,3′,4′-trifluoro-[1,1′-biphenyl]-4-carboxamide], the half-life in the series “Single dose PK” was less than 3.3 h.

For orientation: inhibition means the change of the read-out against control, counted positive when it falls. Regarding `CC[C@@H]([C@H](C)O)n1ncn(-c2ccc(N3CCN(c4ccc(OC[C@@H]5CO[C@@](Cn6cncn6)(c6ccc(F)cc6F)C5)cc4)CC3)cc2)c1=O` [Posaconazole], the inhibition at 1 µM at CYP2D6 was -9%; against CYP1A2, -11%; at CYP3A4, 68%; on CYP2C9 it was -3%. Moreover, the IC50 with human 3A4 (setting [3]) was 350 nM; in the series with human 3A4 (setting [4]), 120 nM. The half-life in humans result in series [2] is “measured in days”. The “inhibition of parasitemia, positive control” value in the series with T. cruzi Y luc strain was 94–99%.

`O=C([C@@H](c1ccc(Cl)cc1)c1cccnc1)N1CCN(c2ccc(C(F)(F)F)cc2)CC1` [EPL-BS1246]: the IC50 in the series with human 3A4 (read-out: IC50 toward 3A4) was no less than 20000 nM; in the series on 2C9, 8000 to 9000 nM.

The record behind these values is article PMC4148169 (Journal of Medicinal Chemistry, 2014).
